Measured values published in ChEMBL document CHEMBL4038317, “Discovery of a Benzamide Derivative That Protects Pancreatic β-Cells against Endoplasmic Reticulum Stress” (J Med Chem, 2017).
Activity calls are given as the source filed them. The rule behind the calls is not given here.

Columns and labels:
[1] = system: INS1; test: Protection against tunicamycin ER stress-induced suppression of glucose-stimulated insulin secretion in rat INS-1 cells after 24 hrs by ELISA; type: functional, cell-based
Summary of the method: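 INS-1 cells were given tunicamycin 0.1 μg/mL and compound for 24 h, preincubated 1 h in KRBH (pH 7.4, 2% BSA) with 2.5 mM glucose, then given 1 h at low or high glucose. Secreted insulin was measured by ELISA and corrected for total protein (Bradford). Triplicate wells, three independent experiments.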

[2] = system: INS1; test: Cytotoxicity against rat INS-1 cells assessed as reduction in cell viability up to 10 uM after 3 days by CellTiter-Glo assay; type: cell-based; conditions: ins1, 72 h
Summary of the method: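 INS-1 cells, 3×10^3 per well, were given compound or DMSO alone (no tunicamycin) for 72 h. Intracellular ATP was read by luminescence and expressed as fold of untreated cells. Triplicate wells, three independent experiments.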

[3] = system: INS1; test: Cytoprotective activity against tunicamycin ER stress-induced apoptosis in rat INS-1 cells assessed as TUNEL positive cells at 0.1 to 1 uM after 24 hrs by TUNEL/DAPI-based microscopic analysis (reference value: 7%); type: functional
[4] = system: INS1; test: Cytoprotective activity in rat INS-1 cells assessed as protection against tunicamycin-induced ER stress-mediated reduction in cell viability after 3 days by CellTiter-Glo assay; conditions: INS1, 72 h
[5] = molecular target: T1, Eukaryotic translation initiation factor 2-alpha kinase 3 (Rattus norvegicus) (UniProt Q9Z1Z1); test: Inhibition of tunicamycin ER stress-induced PERK activation in rat INS-1 cells assessed as suppression of tunicamycin-induced increase in CHOP protein levels up to 10 uM after 8 hrs by Western blot analysis; type: cell-based
T1 sequence (whole entry): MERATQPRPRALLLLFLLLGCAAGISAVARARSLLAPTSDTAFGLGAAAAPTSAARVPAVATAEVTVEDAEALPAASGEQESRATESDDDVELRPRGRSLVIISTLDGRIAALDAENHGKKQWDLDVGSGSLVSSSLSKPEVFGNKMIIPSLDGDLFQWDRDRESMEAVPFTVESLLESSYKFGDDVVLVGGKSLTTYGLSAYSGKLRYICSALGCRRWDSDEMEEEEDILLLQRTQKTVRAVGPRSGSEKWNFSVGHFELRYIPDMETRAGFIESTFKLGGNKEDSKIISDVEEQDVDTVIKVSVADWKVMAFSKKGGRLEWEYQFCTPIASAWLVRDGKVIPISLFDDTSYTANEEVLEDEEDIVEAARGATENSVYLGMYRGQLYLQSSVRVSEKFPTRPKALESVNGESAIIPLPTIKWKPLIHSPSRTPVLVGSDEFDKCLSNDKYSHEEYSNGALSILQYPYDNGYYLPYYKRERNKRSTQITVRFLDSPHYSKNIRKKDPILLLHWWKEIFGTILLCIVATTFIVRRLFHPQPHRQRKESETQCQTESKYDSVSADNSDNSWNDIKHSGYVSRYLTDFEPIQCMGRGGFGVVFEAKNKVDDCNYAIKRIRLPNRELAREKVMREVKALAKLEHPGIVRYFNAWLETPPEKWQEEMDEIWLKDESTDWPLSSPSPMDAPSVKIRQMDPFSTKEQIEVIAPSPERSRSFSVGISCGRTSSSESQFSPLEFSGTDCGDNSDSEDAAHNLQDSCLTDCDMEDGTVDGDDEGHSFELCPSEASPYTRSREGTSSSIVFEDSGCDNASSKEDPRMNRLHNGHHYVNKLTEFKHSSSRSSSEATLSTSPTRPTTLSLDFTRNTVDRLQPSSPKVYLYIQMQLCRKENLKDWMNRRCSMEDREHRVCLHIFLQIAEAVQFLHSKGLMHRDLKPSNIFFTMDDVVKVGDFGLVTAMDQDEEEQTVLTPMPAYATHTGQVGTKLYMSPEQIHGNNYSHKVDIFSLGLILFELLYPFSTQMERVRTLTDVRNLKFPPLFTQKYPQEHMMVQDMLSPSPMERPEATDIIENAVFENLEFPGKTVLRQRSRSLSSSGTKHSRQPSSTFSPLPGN
Summary of the method: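 INS-1 cells were exposed to tunicamycin 0.1 μg/mL with compound or DMSO for 8 h. Lysates were immunoblotted for ATF4 and CHOP (1:1000). Bands were quantified by densitometry and normalized to α-tubulin; 3 independent experiments.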

[6] = molecular target: T2, Cyclic AMP-dependent transcription factor ATF-6 alpha (Rattus norvegicus) (UniProt G3V909); test: Inhibition of tunicamycin ER stress-induced ATF6 activation in rat INS-1 cells assessed as suppression of increase in Bip mRNA levels up to 10 uM after 8 hrs by qRT-PCR analysis; type: cell-based
T2 sequence (whole entry): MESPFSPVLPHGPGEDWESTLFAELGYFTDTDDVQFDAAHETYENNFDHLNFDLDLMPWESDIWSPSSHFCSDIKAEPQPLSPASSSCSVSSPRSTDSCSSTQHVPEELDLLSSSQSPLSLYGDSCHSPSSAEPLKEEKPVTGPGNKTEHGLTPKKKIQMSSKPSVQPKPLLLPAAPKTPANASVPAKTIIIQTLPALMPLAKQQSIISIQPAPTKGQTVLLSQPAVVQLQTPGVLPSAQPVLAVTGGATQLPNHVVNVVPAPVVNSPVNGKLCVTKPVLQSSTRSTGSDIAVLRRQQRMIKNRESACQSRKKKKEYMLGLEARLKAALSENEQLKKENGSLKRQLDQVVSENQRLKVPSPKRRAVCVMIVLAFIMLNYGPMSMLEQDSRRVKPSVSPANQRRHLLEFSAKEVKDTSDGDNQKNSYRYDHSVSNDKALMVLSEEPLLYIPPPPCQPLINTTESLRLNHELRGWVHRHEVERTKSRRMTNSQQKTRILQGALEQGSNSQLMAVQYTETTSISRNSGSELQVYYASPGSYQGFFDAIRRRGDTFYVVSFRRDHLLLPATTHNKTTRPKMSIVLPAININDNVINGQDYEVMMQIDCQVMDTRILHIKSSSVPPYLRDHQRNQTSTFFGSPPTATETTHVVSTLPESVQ
Summary of the method: (§1)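 INS-1 cells, 4×10^5 per well, were exposed to tunicamycin 0.1 μg/mL with compound or DMSO for 8 h. qRT-PCR for ATF4, CHOP, Bip, GRP94, or spliced XBP1 using splicing-specific primers. Values were normalized to cyclophilin A by ΔΔCt and given as fold over untreated control. Triplicate wells, 3 independent experiments.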

[7] = system: INS1; test: Effect on ATF4 mRNA level in rat INS-1 cells up to 10 uM after 8 hrs by qRT-PCR analysis; type: ADME, cell-based; conditions: ins1, 8 h; summary of the method: as §1
[8] = system: INS1; test: Protection against tunicamycin ER stress-induced suppression of MafA mRNA expression in rat INS-1 cells up to 1 uM after 24 hrs by qRT-PCR analysis; type: functional, cell-based
Summary of the method: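 INS-1 cells were exposed to tunicamycin 0.1 μg/mL with compound or DMSO for 24 h. INS1, INS2, PDX1 and MafA mRNA were measured by qRT-PCR and normalized to cyclophilin A by the comparative Ct method. Triplicate wells, 3 independent experiments.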

SMILES: O=C(NCc1ccc(C(F)(F)F)cc1)c1cccc(CN2CCCCC2)c1
- Activity [1]: Active
- Activity [2]: Non-Toxic
- Activity [3]: 0.5%
- EC50 [4]: 30 nM
- inhibition [5]: Active
- inhibition [6]: Active
- Activity [7]: Non-Toxic
- Activity [8]: Active
